Experiment: Toxicity liver stage against HepG2, at 10uM
Type: cell-based
Design: test concentration 10 uM, cell line HepG2-A16-CD81EGFP
Conditions: human, HepG2-A16-CD81EGFP cells; read-out: INHIBITION
Outline: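 Uninfected HepG2-A16-CD81EGFP cells, 3 × 10^3 per well, 1536-well, plated on prespotted compound at 10 μM final, parasite-free screening media added to match infected plates; puromycin 10 μM positive, DMSO 0.5% negative; run in parallel with 48 h PbLuc assay at 37 °C, 5% CO2; viability by CellTiter-Glo luminescence, normalized to controls.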

Row | Structure (SMILES) | cytotoxicity at 10 µM [%]
1 | CC(C)CNC(=O)c1nc(COc2ccc3c(c2)OCO3)no1 | 2.93
2 | CCOC(=O)c1cc2n(n1)CCCO2 | 3.86
3 | Cc1noc(CNC(=O)CN(C)c2nc3c(C)ccc(C)c3s2)n1 | 55.7
4 | Cc1nc(C#N)c(N2CCC(c3nc(-c4ccccc4)no3)CC2)o1 | -7.41
5 | Cc1c(CNS(=O)(=O)c2cccc(COC(C)C)c2)cnn1C | 6.14
6 | CN(C)c1ccc(C(=O)N2CCC(c3cc4ncccc4[nH]3)CC2)cc1 | -2.32
7 | CCCn1ncc(CN2C[C@@H]3CCCN3C[C@H]2Cc2ccccc2)c1C | -16.3
8 | Cc1ccc(C(=O)N2CCc3nc4c(C)csc4c(=O)n3CC2)cn1 | -7.33
9 | COCc1cc(O)nc(C2CCCN(Cc3cccc(OC)c3)C2)n1 (stereo unspecified) | 4.97
10 | CCOC(=O)CCN(Cc1cccnc1)C(=O)c1cc(Cl)c[nH]1 | -1.24
11 | CCN(CC)S(=O)(=O)CC(=O)N1CCc2ccc(C)cc21 | -5.77
12 | CC(=O)NCC1CCN(Cc2nc(C3CC3)no2)CC1 | -4.12
13 | Cc1nsc(N2CCN(Cc3cccc(F)c3)CC2)n1 | 2.74
14 | CN(Cc1ccccc1CNC(=O)C1CNC(=O)N1)C1CCCCC1 (stereo unspecified) | 5.09
15 | CCc1ncnc(N2CCOCC2C2CC2)c1F (stereo unspecified) | -6.62
16 | Cc1cccc(CSc2nnc(C)n2CC(N)=O)c1 | -4.46
17 | Cc1cc(=O)n2ncnc2n1CC(O)c1ccc(F)cc1F (stereo unspecified) | -1.2
18 | CC(C)C(=O)NCCNC(=O)C12CCC(=O)N1c1cc(Cl)ccc1S2 (stereo unspecified) | 15.3
19 | CC(C)n1c2ccccc2c2c1cc(C(=O)O)n2C(=O)N(C)C | -94.3
20 | Cc1csc(CN2C[C@@H]3CN(C)CCO[C@@H]3C2)n1 | -105
21 | O=C(CC1CC2(CCNCC2)c2ccccc21)NCC1CC1 (stereo unspecified) | -118
22 | CS(=O)(=O)NC[C@]12COC[C@H]1CN(C(=O)C1CC(F)(F)C1)C2 | -95.5
23 | O=C(NC1CCC1)C1=NOC2(CCN(Cc3ccccc3)C2)C1 (stereo unspecified) | -97.6

Row | Structure (SMILES) | cytotoxicity at 10 µM [%]
24 | CN1CCC2(CC1)CN(C(=O)c1ccncc1)Cc1ccccc12 | -86.3
25 | Cc1cc2n(n1)CCN(c1nc(N(C)C)nc3c1CCNC3)C2 | 0.94
26 | CCCn1ncc(CN(CCN(C)C)Cc2ccsc2)c1C | 12.2
27 | Cc1ncsc1CCN(C)Cc1ccc(CO)o1 | -15.3
28 | CN1CCCC(CNS(=O)(=O)N2CCc3ccccc3C2)C1 (stereo unspecified) | -4.32
29 | O=C(O)[C@@H]1CN(C2CCCC2)C[C@H]1C1CC1 | -147
30 | CCc1cc(N(C)Cc2noc(CC(C)C)n2)ncn1 | 7.18
31 | Cc1cc(CN2CCCC(CNC(=O)Cn3cccn3)C2)oc1C (stereo unspecified) | 6.2
32 | O[C@H]1[C@H](NCCc2cnccn2)c2ccccc2C12CCNCC2 | -7.32
33 | c1cncc(NCCNC2CSCCSC2)c1 | 15.8
34 | CC(O)Cc1cn(CC2CCN(C3CCSCC3)CC2)nn1 (stereo unspecified) | 8.88
35 | CC(c1ccon1)N(C)C(=O)C1CCN(C(=O)C2CCC2)CC1 (stereo unspecified) | 7.13
36 | COc1cccc(Cl)c1C(C(=O)O)N(C)Cc1c(C)n[nH]c1C (stereo unspecified) | -1.89
37 | COc1ccc(OC)c(-c2nc(CN(C)Cc3nncn3C)c(C)o2)c1 | -9.57
38 | CN(Cc1cccnc1)C1CCCN(Cc2noc(C3CC3)n2)C1 (stereo unspecified) | -4.95
39 | CN1CCOC(CNCc2coc(-c3cccc(F)c3)n2)C1 (stereo unspecified) | -29.3
40 | Cc1c(C(=O)NCC2CCS(=O)(=O)C2)cnn1-c1ccccc1 (stereo unspecified) | -10.2
41 | CCn1cnnc1CNC(=O)NC(C)c1ccccn1 (stereo unspecified) | -17.6
42 | CCC(C)S(=O)(=O)N1CCc2nc(C3CCNCC3)ncc2C1 (stereo unspecified) | -10.7
43 | O=C(CC1CC1)N1CCc2ncc(Cn3cncn3)n2CC1 | -71.6
44 | CS(=O)(=O)N1CCOCC2(CN(Cc3ccc(F)cc3)CCO2)C1 (stereo unspecified) | 1.42
45 | O=C(c1cccc(F)c1)N1CCC2(CC1)CN(c1ccccn1)CCO2 | -74.1
46 | Fc1cnc(N2CCCC3(CCN(Cc4cccs4)C3)C2)nc1 (stereo unspecified) | -71.1

Reference: ChEMBL document CHEMBL4513216, “Probing the Open Global Health Chemical Diversity Library for Multistage-Active Starting Points for Next-Generation Antimalarials” (ACS Infect Dis, 2020)
